Measured values as given in ChEMBL document CHEMBL1137710, “Synthesis and in vitro antitumor activity of new quinoxaline derivatives” (2009).

Key:
Type in all cases: functional
MDA-MB-231 = test: Growth inhibition of human MDA-MB-231 cells after 48 hrs by sulforhodamine B assay; details: MDA-MB-231, 48 h
Outline: (§1)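 NCI 60-human-tumor-cell-line panel, with compounds tested over a 5-log dose range. Values are taken from dose-response curves as log10 molar concentrations: GI50 is 50% net growth inhibition, TGI is total growth inhibition, and LC50 is 50% net cell death.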

NCI-H460 [1] = test: Anticancer activity against human NCI-H460 cells assessed as cell growth at 100 uM after 48 hrs by sulforhodamine B assay; details: NCI-H460, 48 h, read-out: Activity
NCI-H322M = test: Growth inhibition of human NCI-H322M cells after 48 hrs by sulforhodamine B assay; outline: as §1
UO-31 = test: Growth inhibition of human UO31 cells after 48 hrs by sulforhodamine B assay; details: UO-31, 48 h
Outline: (§2)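 Run in the NCI 60-human-tumour-cell-line panel, tested over a 5-log dose range. Dose–response curves gave three values per cell line, each as a log10 molar concentration: GI50 (50% inhibition of net cell growth), TGI (total inhibition of net growth) and LC50 (50% net cell death). The mean graph midpoint is the arithmetic mean over all lines, with insensitive lines entered at the highest concentration tested.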

KM12 = test: Growth inhibition of human KM12 cells after 48 hrs by sulforhodamine B assay; details: KM12, 48 h; outline: as §1
PC-3 = test: Growth inhibition of human PC3 cells after 48 hrs by sulforhodamine B assay; details: PC-3, 48 h; outline: as §1
HOP-62 = test: Growth inhibition of human HOP62 cells after 48 hrs by sulforhodamine B assay; details: HOP-62, 48 h; outline: as §1
MCF7 [2] = test: Growth inhibition of human MCF7 cells after 48 hrs by sulforhodamine B assay; details: MCF7, 48 h; outline: as §1
OVCAR-3 = test: Growth inhibition of human OVCAR-3 cells after 48 hrs by sulforhodamine B assay; details: OVCAR-3, 48 h; outline: as §1
SF-268 [3] = test: Anticancer activity against human SF268 cells assessed as cell growth at 100 uM after 48 hrs by sulforhodamine B assay; details: SF-268, 48 h, read-out: Activity
OVCAR-5 = test: Growth inhibition of human OVCAR5 cells after 48 hrs by sulforhodamine B assay; details: OVCAR-5, 48 h; outline: as §1
CAKI-1 = test: Growth inhibition of human Caki1 cells after 48 hrs by sulforhodamine B assay; details: CAKI-1, 48 h; outline: as §1
IGROV-1 = test: Growth inhibition of human IGROV1 cells after 48 hrs by sulforhodamine B assay; details: IGROV-1, 48 h; outline: as §1
[4] = Growth inhibition of human Hs 578T cells after 48 hrs by sulforhodamine B assay; outline: as §1
TK-10 = test: Growth inhibition of human TK10 cells after 48 hrs by sulforhodamine B assay; details: TK-10, 48 h; outline: as §2
NCI-H460 [5] = test: Growth inhibition of human NCI-H460 cells after 48 hrs by sulforhodamine B assay; details: NCI-H460, 48 h; outline: as §1
NCI-H522 = test: Growth inhibition of human NCI-H522 cells after 48 hrs by sulforhodamine B assay; details: NCI-H522, 48 h; outline: as §1
UACC-257 = test: Growth inhibition of human UACC257 cells after 48 hrs by sulforhodamine B assay; details: UACC-257, 48 h; outline: as §2
MDA-MB-435 = test: Growth inhibition of human MDA-MB-435 cells after 48 hrs by sulforhodamine B assay; details: MDA-MB-435, 48 h; outline: as §1
OVCAR-8 = test: Growth inhibition of human OVCAR8 cells after 48 hrs by sulforhodamine B assay; details: OVCAR-8, 48 h; outline: as §1
SK-MEL-5 = test: Growth inhibition of human SK-MEL-5 cells after 48 hrs by sulforhodamine B assay; details: SK-MEL-5, 48 h; outline: as §1
786-0 = test: Growth inhibition of human 786-0 cells after 48 hrs by sulforhodamine B assay; details: 786-0, 48 h; outline: as §1
COLO 205 = test: Growth inhibition of human COLO205 cells after 48 hrs by sulforhodamine B assay; details: COLO 205, 48 h; outline: as §1
SF-295 = test: Growth inhibition of human SF295 cells after 48 hrs by sulforhodamine B assay; details: SF-295, 48 h; outline: as §1
U-251 = test: Growth inhibition of human U251 cells after 48 hrs by sulforhodamine B assay; details: U-251, 48 h; outline: as §2
SK-OV-3 = test: Growth inhibition of human SKOV3 cells after 48 hrs by sulforhodamine B assay; details: SK-OV-3, 48 h; outline: as §1
SF-268 [6] = test: Growth inhibition of human SF268 cells after 48 hrs by sulforhodamine B assay; details: SF-268, 48 h; outline: as §1
MCF7 [7] = test: Anticancer activity against human MCF7 cells assessed as cell growth at 100 uM after 48 hrs by sulforhodamine B assay; details: MCF7, 48 h, read-out: Activity
SNB-19 = test: Growth inhibition of human SNB19 cells after 48 hrs by sulforhodamine B assay; details: SNB-19, 48 h; outline: as §2
OVCAR-4 = test: Growth inhibition of human OVCAR4 cells after 48 hrs by sulforhodamine B assay; details: OVCAR-4, 48 h; outline: as §1
[8] = read-out: pLC50 (the source's name) (converted)

COc1ccc(Sc2nc3cc(N)cc(N)c3nc2-c2ccccc2)cc1
12.9 µM: GI50 (TK-10)
28.2 µM: GI50 (KM12)
4.17 µM: GI50 (UO-31)
3.24 µM: GI50 (NCI-H522)
43.7 µM: GI50 (UACC-257)
19.5 µM: GI50 (COLO 205)
70.8 µM: CC50 (786-0; [8])
19.1 µM: CC50 (PC-3; [8])
35.5 µM: GI50 (NCI-H322M)
0%: growth at 100 µM (NCI-H460 [1])
52.5 µM: TGI (CAKI-1; read-out: pTGI (converted))
1.74 µM: GI50 (PC-3)
8%: growth at 100 µM (MCF7 [7])
> 100 µM: GI50 (MDA-MB-231) | CC50 (MDA-MB-231; [8]) | TGI (MDA-MB-231; read-out: pTGI (converted)) | LC50 (NCI-H322M) | TGI (NCI-H322M; read-out: pTGI (converted)) | CC50 (UO-31; [8]) | TGI (UO-31; read-out: pTGI (converted)) | LC50 (50% net cell kill) (KM12) | TGI (KM12; read-out: pTGI (converted)) | GI50 (HOP-62) | LC50 (HOP-62) | TGI (HOP-62; read-out: pTGI (converted)) | CC50 (MCF7 [2]; [8]) | TGI (MCF7 [2]; read-out: pTGI (converted)) | CC50 (OVCAR-3; [8]) | TGI (OVCAR-3; read-out: pTGI (converted)) | GI50 (OVCAR-5) | CC50 (OVCAR-5; [8]) | TGI (OVCAR-5; read-out: pTGI (converted)) | CC50 (CAKI-1; [8]) | CC50 (IGROV-1; [8]) | TGI (IGROV-1; read-out: pTGI (converted)) | GI50 [4] | CC50 [4, 8] | TGI ([4]; read-out: pTGI (converted)) | LC50 (50% net cell kill) (NCI-H460 [5]) | TGI (NCI-H460 [5]; read-out: pTGI (converted)) | LC50 (NCI-H522) | TGI (NCI-H522; read-out: pTGI (converted)) | CC50 (UACC-257; [8]) | TGI (UACC-257; read-out: pTGI (converted)) | GI50 (MDA-MB-435) | CC50 (MDA-MB-435; [8]) | TGI (MDA-MB-435; read-out: pTGI (converted)) | GI50 (OVCAR-8) | CC50 (OVCAR-8; [8]) | TGI (OVCAR-8; read-out: pTGI (converted)) | CC50 (SK-MEL-5; [8]) | TGI (SK-MEL-5; read-out: pTGI (converted)) | LC50 (50% net cell kill) (COLO 205) | TGI (COLO 205; read-out: pTGI (converted)) | GI50 (SF-295) | LC50 (50% net cell kill) (SF-295) | TGI (SF-295; read-out: pTGI (converted)) | GI50 (U-251) | LC50 (50% net cell kill) (U-251) | TGI (U-251; read-out: pTGI (converted)) | CC50 (SK-OV-3; [8]) | TGI (SK-OV-3; read-out: pTGI (converted)) | GI50 (SF-268 [6]) | LC50 (SF-268 [6]) | TGI (SF-268 [6]; read-out: pTGI (converted)) | GI50 (SNB-19) | LC50 (SNB-19) | TGI (SNB-19; read-out: pTGI (converted)) | CC50 (OVCAR-4; [8]) | TGI (OVCAR-4; read-out: pTGI (converted))
13.2 µM: GI50 (CAKI-1) | GI50 (786-0)
30.2 µM: TGI (TK-10; read-out: pTGI (converted)) | TGI (786-0; read-out: pTGI (converted))
16.6 µM: GI50 (MCF7 [2])
7%: growth at 100 µM (SF-268 [3])
72.4 µM: CC50 (TK-10; [8])
20 µM: GI50 (NCI-H460 [5])
33.1 µM: GI50 (SK-OV-3)
24 µM: GI50 (SK-MEL-5)
5.13 µM: TGI (PC-3; read-out: pTGI (converted))
